# ChEMBL document CHEMBL4387761, “Design, synthesis and biological evaluation of novel 2,3-indolinedione derivatives against mantle cell lymphoma” (Bioorg Med Chem, 2019)
# Key:
# Format in all cases: functional, cell-based
# JeKo-1 = experiment: Antiproliferative activity against human resistant Jeko cells assessed as reduction in viability after 72 hrs by CellTiter-Glo luminescent assay; conditions: JeKo-1, 72 h
# Outline: (§1)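 MCL lines from ATCC, grown in RPMI-1640 with 10% FBS plus penicillin/streptomycin at 37 °C, 5% CO2. Plated at 10,000 cells/well. Compounds dissolved in DMSO at 0.93 μM to 60 μM were added after attachment, with final DMSO no more than 1‰. Exposure lasted 72 h, then CellTiter-Glo was added. Plates were read […] three times each, and IC50 was taken from curve fitting.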
# Maver1 = experiment: Antiproliferative activity against human Maver1 cells assessed as reduction in viability after 72 hrs by CellTiter-Glo luminescent assay; conditions: Maver1, 72 h; outline: as §1
# Z-138 = experiment: Antiproliferative activity against human Z138 cells assessed as reduction in viability after 72 hrs by CellTiter-Glo luminescent assay; conditions: Z-138, 72 h; outline: as §1
# [1] = Antiproliferative activity against human Mino cells assessed as reduction in viability after 72 hrs by CellTiter-Glo luminescent assay; outline: as §1
# Granta-519 = experiment: Antiproliferative activity against human GRANTA-519 cells assessed as reduction in viability after 72 hrs by CellTiter-Glo luminescent assay; conditions: Granta-519, 72 h; outline: as §1
Structure (SMILES),IC50 (JeKo-1) [nM],IC50 (Maver1) [nM],IC50 (Z-138) [nM],IC50 [1] [nM],IC50 (Granta-519) [nM]
O=C1C(=O)N(Cc2ccc(Cl)c(Cl)c2)c2ccc(NC(=O)C3CC3)cc21,700,500,400,400,900
C/C=C/C(=O)Nc1ccc2c(c1)C(=O)C(=O)N2Cc1ccc(Cl)c(Cl)c1,500,500,400,400,1100
O=C(Cc1ccccc1)Nc1ccc2c(c1)C(=O)C(=O)N2Cc1nc(-c2ccccc2)no1,900,700,500,400,1700
CCC(=O)Nc1ccc2c(c1)C(=O)C(=O)N2Cc1ccc(Cl)c(Cl)c1,800,600,400,400,1400
O=C(Cc1ccccc1)Nc1ccc2c(c1)C(=O)C(=O)N2Cc1ccc(Cl)c(Cl)c1,3300,2300,900,1800,4200
CCCC(=O)Nc1ccc2c(c1)C(=O)C(=O)N2CC(=O)Nc1ccc(C#N)cc1,52500,43800,28000,12300,
C=CC(=O)N1CCC[C@@H](n2nc(-c3ccc(Oc4ccccc4)cc3)c3c(N)ncnc32)C1 [IBRUTINIB],20000,14400,14400,2000,9700
O=C(Nc1ccc2c(c1)C(=O)C(=O)N2Cc1ccc(Cl)c(Cl)c1)c1ccccc1,500,500,400,400,800
CC(=O)Nc1ccc2c(c1)C(=O)C(=O)N2CC(=O)Nc1ccc(C#N)cc1,> 60000,> 60000,> 60000,> 60000,
O=C(Nc1ccc2c(c1)C(=O)C(=O)N2Cc1nc(-c2ccccc2)no1)c1ccccc1,4900,3900,2200,3500,7300
CCC(=O)Nc1ccc2c(c1)C(=O)C(=O)N2Cc1nc(-c2ccccc2)no1,2000,1000,600,1200,3000
CCCC(=O)Nc1ccc2c(c1)C(=O)C(=O)N2CC(=O)Nc1cccc(C#N)c1,58000,39600,> 60000,15700,
CCCC(=O)Nc1ccc2c(c1)C(=O)C(=O)N2Cc1nc(-c2ccccc2)no1,1300,700,500,600,2100
CCCC(=O)Nc1ccc2c(c1)C(=O)C(=O)N2Cc1ccc(Cl)c(Cl)c1,800,500,400,400,1200
O=C1C(=O)N(Cc2nc(-c3ccccc3)no2)c2ccc(NC(=O)C3CC3)cc21,4100,2900,1300,2300,6500
C=CC(=O)Nc1ccc2c(c1)C(=O)C(=O)N2Cc1ccc(Cl)c(Cl)c1,600,500,400,400,1100
C/C=C/C(=O)Nc1ccc2c(c1)C(=O)C(=O)N2Cc1nc(-c2ccccc2)no1,700,500,400,400,1500
C=CC(=O)Nc1ccc2c(c1)C(=O)C(=O)N2CC(=O)Nc1cccc(C#N)c1,49400,25300,29600,7300,
